Test results: PMC4176526 (Bioorganic & medicinal chemistry letters, 2014)

Molecular target: Myc-tagged Akt1 (Homo sapiens, UniProt P31749)
Assay type: biochemical
Settings: at 5 µM, immunoblot
How it was run: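 HEK293 cells transfected with Myc-tagged Akt1; the kinase was immunoprecipitated with anti-Myc antibody. The immobilized enzyme was incubated with a GSK3β fusion protein substrate, with or without test compound. Phospho-GSK3β was detected by immunoblot, and an approximate IC50 was estimated from the blots.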

Chain of Myc-tagged Akt1 (P31749 whole entry): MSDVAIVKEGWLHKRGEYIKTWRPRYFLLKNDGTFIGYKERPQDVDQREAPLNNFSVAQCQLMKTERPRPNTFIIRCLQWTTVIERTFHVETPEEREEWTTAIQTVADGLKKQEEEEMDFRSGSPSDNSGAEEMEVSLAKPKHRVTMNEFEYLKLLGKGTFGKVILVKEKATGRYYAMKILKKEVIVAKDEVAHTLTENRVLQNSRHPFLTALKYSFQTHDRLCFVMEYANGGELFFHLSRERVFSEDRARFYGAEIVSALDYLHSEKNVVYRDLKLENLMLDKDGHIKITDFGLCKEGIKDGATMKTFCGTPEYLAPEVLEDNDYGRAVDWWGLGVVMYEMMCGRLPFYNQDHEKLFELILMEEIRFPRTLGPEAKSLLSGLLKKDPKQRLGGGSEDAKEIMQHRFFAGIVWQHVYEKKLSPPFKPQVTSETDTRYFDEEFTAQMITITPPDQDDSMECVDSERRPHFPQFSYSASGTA

phosphorylation of GSK3β: completely blocks
Compound: NC1(c2ccc(-c3nc4ccn5c(=O)[nH]nc5c4cc3-c3ccccc3)cc2)CCC1 [MK2206]
